From PMC10925246 (bioRxiv, 2024)
Ends that are not written are not given here.

Tests used:
[1] = test system: P. aeruginosa PA14; assay: Polyamine toxicity for PA14; format: cell-based, Pseudomonas aeruginosa; settings: 10^6 cfu/ml PA14, 30 mOsm/l, alamarBlue; n = 3 experiments
[2] = test system: P. aeruginosa PA14; format: cell-based, Pseudomonas aeruginosa; settings: for minimum inhibitory concentration (MIC): PA14, CFU assay
[3] = test system: ^14C-spermidine uptake by PA14; assay: Polyamine transport assay; format: cell-based, Pseudomonas aeruginosa; settings: 10 and 25 µM, 45 min 35°C pretreatment, n = 3 experiments
Method in brief: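 PA14 (0.8×10^8 cfu in 100 µl dilute phosphate saline) was pre-incubated 45 min at 35°C with or without 10 or 25 µM test peptide. Cells were then given 1 µl of 10 mM [1,4-14C]spermidine stock (0.1 mCi/ml) for 15 min at 35°C. Pellets were washed four times with phosphate-buffered saline and counted by liquid scintillation, last wash also counted. Molecules per cell were estimated from a spermidine standard curve.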

[4] = test system: P. aeruginosa PA14; assay: N-104 resistance assay over 30 generations; format: cell-based, Pseudomonas aeruginosa; settings: through 30 generations, sub-MIC and MIC exposure; n = 2 experiments
[5] = test system: FeoB; format: binding, P. aeruginosa PAO1; settings: overnight 4°C, 0.15 M NaCl; eluted with 0.5 and 1 M KCl, not 0.3 M KCl; n = 3 experiments
Method in brief: (§1)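 Cys-extended test peptide (2 mg) was coupled to SulfoLink resin in 50 mM Tris pH 8.5, 5 mM EDTA, 3 h room temperature. His-tagged transporter was Ni-Sepharose purified (4 h, 4°C; imidazole elution) and applied to the column; the flowthrough was collected. Columns were washed with 10 mM HEPES, 0.05% dodecyl-maltoside, 0.15 M KCl, then step-eluted with 0.3, 0.5, 1.0 M KCl. Unboiled fractions went to 4–20% SDS-PAGE and anti-His (1 µg/ml, overnight 4°C) western with IRDye secondary.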

[6] = target: T1, PotH (Escherichia coli, UniProt P31135); format: binding, E. coli; settings: overnight 4°C, 0.15 M NaCl; eluted with 0.5 and 1 M KCl, not 0.3 M KCl; n = 3 experiments
T1 sequence (P31135 1-317): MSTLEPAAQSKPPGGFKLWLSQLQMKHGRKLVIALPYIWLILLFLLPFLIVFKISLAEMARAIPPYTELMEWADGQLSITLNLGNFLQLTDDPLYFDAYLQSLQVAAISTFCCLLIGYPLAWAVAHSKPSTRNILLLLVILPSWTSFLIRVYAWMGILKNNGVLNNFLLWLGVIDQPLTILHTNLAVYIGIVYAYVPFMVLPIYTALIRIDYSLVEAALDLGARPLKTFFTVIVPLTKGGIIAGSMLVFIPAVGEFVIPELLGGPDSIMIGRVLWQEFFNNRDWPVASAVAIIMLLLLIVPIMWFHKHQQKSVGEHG
Method in brief: as §1

[7] = test system: PA14 feoB, potH and yaiW transposon mutants; assay: CFU killing assay of PA14 transposon mutants; format: cell-based, Pseudomonas aeruginosa; settings: 10^6 cfu/ml, 30 mOsm/l; n = 3 experiments
Method in brief: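 Suspensions were exposed to test peptide or left untreated ~8 h at 35°C. 2 µl were spotted on LB agar, with or without selective antibiotic, incubated overnight at 37°C and imaged; n = 3 experiments.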

[8] = target: thrombin (Homo sapiens, UniProt P00734); assay: N-104 affinity column screen of human tears, thrombin western blot; format: binding; settings: pooled human basal tears, 5 hours 4°C, KCl elution, anti-thrombin western blot
Method in brief: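 Basal tears were collected 5 min on Schirmer strips after 0.5% proparacaine, eluted at 4°C in phosphate-buffered saline and pooled (170 µl). The pool was diluted fivefold with protease inhibitors, agarose-precleared, and split by protein between test-peptide and control-peptide columns for 5 h at 4°C. Elution was 0.3/0.5/1.0 M KCl; the 0.5 M eluate went to MS (human UniProt search). Unboiled fractions: 4–20% SDS-PAGE, polyclonal anti-thrombin 1 µg/ml overnight 4°C, LI-COR detection.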

[9] = test system: PA14 pathogenesis in C. elegans N2; assay: C. elegans - PA14 liquid infection; format: in vivo, Caenorhabditis elegans; settings: SYTOX Orange uptake of dead worms
Method in brief: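 Young adult worms (raised from L1 on NGM with E. coli OP50 at room temperature, washed off in M9, pelleted 1200×g 2 min) were placed ~50 per well in 150 µl 90% M9/10% LB. They were incubated aerobically with an equal volume of PA14, feoB/potH/yaiW transposon mutants, or OP50, diluted to 10^7 cfu/ml and pre-treated with 50 µM test peptide for 5 h at 35°C. After 3 days, equal volume 6 µM SYTOX Orange was added; imaged next day, transmitted and 535/610 nm fluorescence.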

[10] = Solubility of synthetic loop peptides in solvents; format: physicochemical; settings: lyophilized synthetic peptide, acetylated and amidated
Method in brief: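 Synthetic outer-loop peptides were N-acetylated and C-amidated, ≥95% HPLC purity, and stored lyophilized at −80°C. Each was […] as required before competition binding at 0–250 µM.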

NCCCCNCCCN [spermidine]
concentrations toxic for PA14 [1]: greater than 100 µM
effect of exogenous polyamine on N-104 bactericidal activity ([2]; PA14, 5 µM N-104 plus polyamine at or below 100 µM, n = 3 experiments): inhibited N-104 bactericidal activity in a concentration-dependent manner

Ac-AKAGKGMHGGVPGG-NH2 [N-80/C-25]
effect on ^14C-spermidine uptake [3]: almost similar inhibitory effect

Ac-AQKLLKKFSLLKPWA [N-104]
development of resistance of PA14 [4]: No stable resistance
binding of His tagged FeoB to column immobilized peptide [5]: high affinity ligation
binding of His tagged PotH to column immobilized peptide [6]: high affinity ligation
killing of PA14 transposon mutant lacking YaiW [7]: partially resistant
capture of thrombin from human tears by column immobilized peptide [8]: binds
dependence of PA14 killing efficacy on osmolarity ([2]; two osmolalities (30 and 300 mOsm/l)): efficacy diminishes as osmolarity increases
effect of peptide alone on C. elegans [9]: no apparent effect

Ac-AQKLLKKFSLSKPWA [N-104:L115S]
minimum inhibitory concentration (MIC) [2]: 2 µM

Ac-AQKLLKKFSSLKPWA [N-104:L114S]
minimum inhibitory concentration (MIC) [2]: 2 µM

Ac-GAFFGQGGA-NH2 [FeoB outer loop 3 synthetic peptide]
solubility in water and organic solvents [10]: not water, DMSO, methanol, isopropanol nor acetonitrile soluble
solvent in which the peptide dissolved [10]: ammonia water and acetic acid

Ac-INIGGALQP-NH2 [FeoB outer loop 1 synthetic peptide]
solubility in water and organic solvents [10]: not water, DMSO, methanol, isopropanol nor acetonitrile soluble
solvent in which the peptide dissolved [10]: formic or acetic acid

EDASSDSTGADPAQEAGTSKPNEE-NH2 [C-95]
binding of His tagged FeoB to column immobilized peptide [5]: Neither bound
binding of His tagged PotH to column immobilized peptide [6]: Neither bound
capture of thrombin from human tears by column immobilized peptide [8]: None bound
